Bioassay records from PubChem.
DDE Tn7 FP inh: disrupts Tn7 cyclic peptide binding to fibrin D-Dimer-E complex. P02675. FP displacement of FITC-Tn7 peptide from fibrin DD(E); 0% = median of compound wells per plate. inhibition, % at 8.3 µM. 370,000 compounds, 0.13% hits;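 active means inhibition above the mean of compounds falling within the control limits plus 3 SD of them, cut at about 14% in these data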
Target sequence (P02675 whole entry, looked up): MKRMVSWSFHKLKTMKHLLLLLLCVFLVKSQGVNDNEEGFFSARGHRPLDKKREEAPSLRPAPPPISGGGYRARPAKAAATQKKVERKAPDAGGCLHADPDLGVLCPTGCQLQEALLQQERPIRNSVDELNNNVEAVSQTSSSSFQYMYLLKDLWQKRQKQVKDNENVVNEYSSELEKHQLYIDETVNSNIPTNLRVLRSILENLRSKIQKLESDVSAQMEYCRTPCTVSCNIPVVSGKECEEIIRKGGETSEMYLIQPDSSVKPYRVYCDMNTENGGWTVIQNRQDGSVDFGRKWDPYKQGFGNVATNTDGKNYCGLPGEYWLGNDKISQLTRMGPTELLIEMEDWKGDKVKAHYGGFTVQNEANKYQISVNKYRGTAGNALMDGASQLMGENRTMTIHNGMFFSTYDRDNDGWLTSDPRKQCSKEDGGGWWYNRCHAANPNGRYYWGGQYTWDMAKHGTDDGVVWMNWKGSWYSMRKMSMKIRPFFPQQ
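Test system – human fibrin DD(E) · Times – 10 min preincubation, 3 h with tracer, room temperature · Detection – fluorescence polarization of the labelled Tn7 tracer · Measure – percent inhibition normalized to high-control wells · Benchmarks – high control wells with 10 µM unlabelled Aha-Tn7 peptide (full inhibition) · Repeats – singlicate testing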
MT1-MMP act inh: blocks activation of human MT1-MMP | 360,000 compounds, 0.061% hits | HT1080 RFP-PRO-GFP cells, GFP/RFP ratio fluorescence, overnight; percent of plate control window, DMSO zero | P50281 | GFP/RFP ratio change, % at 20 µM | AID 651647;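 active means GFP/RFP ratio change of at least 30% with cell ATP level not reduced by more than half and red fluorescence within 50% of control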
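Compound: 20 µM single dose, 1% DMSO / System: HT1080 RFP-PRO-GFP cells / Controls: DMSO and RFP-L50D-GFP cell wells / Read-out basis: GFP/RFP fluorescence ratio / Schedule: overnight compound exposure at 37 °C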
Tn6 DDE FP: inhibitors of Tn6 peptide binding to human fibrin DD(E). inhibition, % at 8.3 µM. 370,000 compounds, 0.21% hits. P02675. Fibrin DD(E) TRITC-Tn6 fluorescence polarization displacement;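 active means inhibition above a per-campaign cutoff: mean of compounds within control limits plus 3 SD, cut at about 15% in these data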
SKN-1 inh: blocks SKN-1 activity in C. elegans; C. elegans VP596 Pgst-4::GFP/RFP ratio, acrylamide-induced, 24 h; inhibition, % at 21.8 µM; 360,000 compounds, 0.49% hits; AID 624304;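 active means interference check ratio from 0.5 to 1.5 plus GFP to RFP signal ratio inhibition reaching or exceeding a fixed threshold, cut at about 30% in these data, passing the limit was not always enough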
Neddyl block: cullin neddylation inhibition. TR-FRET cullin neddylation, biochemical. P61081+Q13564. 360,000 compounds, 0.58% hits. calls only at 25 µM; in the data active means inhibition above about 36%
KLK7 zymogen act: activators of human kallikrein-7 zymogen; P49862; purified proKLK7, EDANS-DABCYL substrate fluorescence; 100% is mature enzyme control, 0% vehicle; activation, % at 7 µM; 370,000 compounds, 0.9% hits; AID 652039;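 active means activation above the mean of all tested compounds plus 3 SD, computed per campaign excluding outliers beyond control limits, cut at about 13% in these data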
KLK7 act conf: confirmation of human kallikrein-7 zymogen activators; 3,200 compounds, 68% hits; purified proKLK7, EDANS-DABCYL substrate fluorescence; scaled: vehicle 0, mature enzyme 100; shares compounds with KLK7 zymogen act; activation, % at 7 µM;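 active means activation, as change over the incubation, above the mean of all tested compounds plus 3 SD, cut at about 13% in these data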
EDANS interfere: optically interferes with EDANS-DABCYL signal, flagging KLK7 hits. activation, % at 7 µM. EDANS-DABCYL substrate fluorescence interference, no enzyme, 4 h; solvent 0%, active enzyme control 100%. 3,200 compounds, 80% hits. shares compounds with KLK7 zymogen act;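 active means activation above the all-compound mean plus 3 SD, ignoring values outside control-based bounds, cut at about 4.8% in these data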;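 further: value is the 4 h activation minus the activation read at time zero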
EDANS interf: EDANS fluorescence interference in dose response, no enzyme. EC50, µM. AID 720493. EDANS-DABCYL peptide fluorescence interference. shares compounds with KLK7 zymogen act. 250 compounds, 20% hits;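 active means compounds that raise the fluorescence signal in this interference counterscreen, with EC50 at or below 10 µM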;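 further: intact quenched peptide substrate alone read at 355 nm excitation and 520 nm emission; signal is fluorescence gain from T0 to T4 after four hours at room temperature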
Large screens that a line does not name were inactive (follow-up assays come after a bar, where shown). Compounds with a hit are over-represented: about 2.2% of the library has one in this group of screens.

O=C(Nc1ccc2nc(-c3ccccn3)c(-c3ccccn3)nc2c1)N1CCOCC1	KLK7 zymogen act 36 (not shown: Neddyl block) | KLK7 act conf 70 | EDANS interfere 66
COc1ccc(-c2cc(C(=O)OCC(=O)NC(C)C)c3ccccc3n2)cc1	KLK7 zymogen act 21.4 (not shown: Neddyl block) | KLK7 act conf 33.4 | EDANS interfere 39.7
Cn1c(=O)c2c(-c3ccccc3)n(-c3ccc(N)cc3)cc2n(C)c1=O	SKN-1 inh 49
CCCCOc1ccc(S(=O)(=O)N2CCCCC2)cc1	none
CCCCCCCCCCCCCCCC[N+](C)(C)CC	none
COCC(=O)Nc1ccc(-c2cn3cccnc3n2)cc1	KLK7 zymogen act 25 (not shown: Neddyl block) | KLK7 act conf 63 | EDANS interfere 81
CN(C)c1ccc(/C=C(\C#N)c2ccccn2)cc1	none
CC(C)(C)NC(=O)C[n+]1ccc(C(N)=O)cc1	none
c1ccc(CN2CCN(Cc3cn4cccnc4n3)CC2)cc1	none
CCOC(=O)c1ccccc1NC(=O)COc1cc(=O)n(CC)c2ccccc12	none
O=C(CCNC(=O)c1ccccc1)NNC(=O)c1ccc(F)cc1	none
CC(C)(C)NC(=O)Nc1ccc2nccnc2c1	KLK7 zymogen act 64 (not shown: Neddyl block) | KLK7 act conf 70 | EDANS interfere 77
COCCCn1c(C(=O)N2CCOCC2)cc2c(=O)n3cccc(C)c3nc21	KLK7 zymogen act 18.7 (not shown: Neddyl block) | KLK7 act conf 17.0 | EDANS interfere 17.7
CN1CCCN(C(=O)CC2(CC(=O)O)CCCC2)CC1	none
CCOc1cc2c3c(c1)C(C)CC(C)(C)N3C(=O)C2=O (stereo not drawn)	none
COc1ccc(-c2coc3c(CN4CCCCC4C)c(O)ccc3c2=O)cc1 (stereo not drawn)	KLK7 zymogen act 46 (not shown: Neddyl block) | KLK7 act conf 69 | EDANS interfere 58
O=C(Cc1cccc2ccccc12)N/N=C1\CCCc2ccccc21	none
Cc1ccc(S(=O)(=O)N[C@H](C(=O)OCC(=O)N2N=C(c3ccc(Cl)cc3)CC2c2ccco2)C(C)C)cc1 (stereo partly drawn)	none
O=C(CN1C(=O)NC2(CCCCC2)C1=O)Oc1ccc2ccc(=O)oc2c1	KLK7 zymogen act 127.0 (not shown: Neddyl block) | KLK7 act conf 62.0 | EDANS interfere 65.4
CC(C)NCC(O)c1ccc(O)c(O)c1 (stereo not drawn)	KLK7 zymogen act 34.7 | KLK7 act conf 46.2 | EDANS interfere 51.0
CCCc1cc(=O)oc2cc(C)cc(OCC(=O)O)c12	KLK7 zymogen act 19 (not shown: Neddyl block) | KLK7 act conf 36 | EDANS interfere 34
CCCNC(=S)N1CCC(n2cnc3ccccc32)CC1	none
CCCC(=O)Nc1ccc2oc(-c3cncc(Br)c3)nc2c1	none (not shown: Neddyl block)
CCC(CC)C(=O)Nc1ccc(-c2cn3cccnc3n2)cc1	KLK7 zymogen act 61 (not shown: Neddyl block) | KLK7 act conf 66 | EDANS interfere 64
Nc1c(C(=O)NCc2ccc3c(c2)OCO3)nnn1Cc1ccc(Br)cc1	none
CC1=NOC(=O)/C1=C\c1ccc(-c2ccc(Br)cc2)o1	none
COc1ccc(-c2cc(-c3ccccc3)n3ncnc3n2)cc1	KLK7 zymogen act 30 (not shown: Neddyl block) | KLK7 act conf 25 | EDANS interfere inactive
O=C(Nc1nc(-c2ccccc2)cs1)c1ccc(S(=O)(=O)N2CCc3ccccc32)cc1	KLK7 zymogen act 14.0 | KLK7 act conf inactive | EDANS interfere inactive
Nc1c2c(nc3ccccc13)N(c1ccccc1)CC2	KLK7 zymogen act 70 | KLK7 act conf 20 | EDANS interfere 21
CCN(CC)C(=O)c1cc2c(=O)n3cccc(C)c3nc2n1C	KLK7 zymogen act 22 (not shown: Neddyl block) | KLK7 act conf 15 | EDANS interfere 21
O=C(Nc1ccc2c(c1)OCCO2)C(C1CC1)N1CCN(C/C=C/c2ccccc2)CC1 (stereo not drawn)	none
COc1ccc(-c2cn3cccnc3n2)cc1F	KLK7 zymogen act 64 (not shown: Neddyl block) | KLK7 act conf 78 | EDANS interfere 83
COc1ccc(C2C=C(c3ccc(C)c(C)c3)Nc3ncnn32)c(OC)c1OC (stereo not drawn)	KLK7 zymogen act 18 (not shown: Neddyl block) | KLK7 act conf 24 | EDANS interfere 30
O=[N+]([O-])c1ccc(N/N=C/c2cccc(O)c2)cc1	none
O=C(Nc1ccccn1)N1CCOCC1	none
COc1ccccc1C1C=C(c2ccc(C)cc2)Nc2nnnn21 (stereo not drawn)	KLK7 zymogen act 19 (not shown: Neddyl block) | KLK7 act conf 22 | EDANS interfere 17 | EDANS interf inactive
CCC1(C)Cc2ccccc2-c2nc(NCCCO)[nH]c(=O)c21 (stereo not drawn)	KLK7 zymogen act 33 (not shown: Neddyl block) | KLK7 act conf inactive | EDANS interfere inactive
O=C(/C(C=Nc1ccc(Br)cc1)=C(/O)c1ccco1)C(F)(F)F	SKN-1 inh 74.0
CCc1cc2c(=O)c(-c3nc4ccccc4[nH]3)coc2c(CN2CCCCC2)c1O	none
COc1ccc(-n2nc(N)c(C(N)=O)n2)cc1	KLK7 zymogen act 26 (not shown: Neddyl block) | KLK7 act conf 23 | EDANS interfere 21
COC(=O)C1=CN(C)C=C(C(=O)OC)C1c1ccsc1	KLK7 zymogen act 33.3 (not shown: Neddyl block) | KLK7 act conf 15.9 | EDANS interfere 23.8
COCCNc1oc(/C=C/c2ccccc2)nc1C#N	KLK7 zymogen act 106 | KLK7 act conf 71 | EDANS interfere 76
COc1ccc(NS(=O)(=O)c2cccc(C(=O)N/N=C/c3cn(-c4ccccc4)nc3-c3ccccc3)c2)cc1	none
COc1cc2cc(Oc3ccc4ccc(=O)oc4c3)c(=O)oc2cc1O	KLK7 zymogen act 37.3 | KLK7 act conf 36.4 | EDANS interfere 39.8
CN=C(Nc1ccc(C)c(C)c1)SC1CC(=O)N(c2ccc(OC)cc2)C1=O (stereo not drawn)	none
CC(=O)c1cccc(N=Cc2c(O)ccc3ccccc23)c1	none
COc1ccc(C(=O)/C=C(\C)Nc2ccc(NC(C)=O)cc2)cc1	none
